Data from ChEMBL document CHEMBL3120102, “Structure-based design, synthesis and biological evaluation of novel anthra[1,2-d]imidazole-6,11-dione homologues as potential antitumor agents” (2013).

Experiments:
Type in all cases: functional
CAKI-1 = assay: Cytotoxicity against human CAKI-1 cells assessed as cell growth at 10 uM after 48 hrs by SRB assay; conditions: CAKI-1, 48 h, read-out: Activity
OVCAR-3 = assay: Cytotoxicity against human OVCAR3 cells assessed as cell growth at 10 uM after 48 hrs by SRB assay; conditions: OVCAR-3, 48 h, read-out: Activity
Outline: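 First stage of the NCI 60 human tumour cell line screen: a single dose is tested against every line. Cell growth is read as cellular protein by sulforhodamine B colorimetry after 48 h of drug exposure, with reference to a time-zero control and to untreated plates.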

HT-29 = assay: Cytotoxicity against human HT-29 cells assessed as cell growth at 10 uM after 48 hrs by SRB assay; conditions: HT-29, 48 h, read-out: Activity
T47D = assay: Cytotoxicity against human T47D cells assessed as growth inhibition after 48 hrs by SRB assay
Outline: (§1)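 NCI 60-cell-line screen, two stages. Five-dose testing at […]. Cellular protein measured by sulforhodamine B colorimetry after 48 h drug exposure. A time-zero control and drug-free plates are used to derive GI50, TGI and LC50 from dose-response curves plotted as log10 concentration per cell line.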

[1] = (§2) Cytotoxicity against human Hs578T cells assessed as growth inhibition after 48 hrs by SRB assay; conditions: Hs-578T
Outline: (§3)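 NCI 60-cell-line five-dose screen at […]. Drug exposure was 48 h, followed by sulforhodamine B protein staining. GI50, TGI and LC50 were calculated against a time-zero control and untreated plates, with dose–response curves plotted from log10 concentration.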

Hs-578T = assay: as §2; outline: as §3
MDA-MB-231 = assay: Cytotoxicity against human MDA-MB-231 cells assessed as growth inhibition after 48 hrs by SRB assay
Outline: (§4)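 NCI 60-cell-line screen, five-dose stage: each cell line exposed for 48 h to five concentrations spanning five log steps; cellular protein measured by sulforhodamine B colorimetry. A time-zero cell control and plates without drug are used to derive GI50, TGI and LC50 from log-concentration dose-response curves.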

MCF7 = assay: Cytotoxicity against human MCF7 cells assessed as growth inhibition after 48 hrs by SRB assay; outline: as §4
TK-10 = assay: Cytotoxicity against human TK10 cells assessed as growth inhibition after 48 hrs by SRB assay; outline: as §1
SK-OV-3 = assay: Cytotoxicity against human SKOV3 cells assessed as growth inhibition after 48 hrs by SRB assay; outline: as §4
OVCAR-8 = assay: Cytotoxicity against human OVCAR8 cells assessed as growth inhibition after 48 hrs by SRB assay; outline: as §4
UACC-62 = assay: Cytotoxicity against human UACC62 cells assessed as growth inhibition after 48 hrs by SRB assay; outline: as §1
[2] = (§5) Cytotoxicity against human UACC257 cells assessed as growth inhibition after 48 hrs by SRB assay; conditions: UACC-257, 48 h; outline: as §1
UACC-257 = assay: as §5; outline: as §1
SK-MEL-5 = assay: Cytotoxicity against human SK-MEL-5 cells assessed as growth inhibition after 48 hrs by SRB assay; outline: as §4
M14 = assay: Cytotoxicity against human M14 cells assessed as growth inhibition after 48 hrs by SRB assay; outline: as §3
SNB-75 = assay: Cytotoxicity against human SNB75 cells assessed as growth inhibition after 48 hrs by SRB assay; outline: as §1
SNB-19 = assay: Cytotoxicity against human SNB19 cells assessed as growth inhibition after 48 hrs by SRB assay; outline: as §1
SF-295 = assay: Cytotoxicity against human SF295 cells assessed as growth inhibition after 48 hrs by SRB assay; outline: as §4
SF-268 = assay: Cytotoxicity against human SF268 cells assessed as growth inhibition after 48 hrs by SRB assay; outline: as §4
SW-620 = assay: Cytotoxicity against human SW620 cells assessed as growth inhibition after 48 hrs by SRB assay; outline: as §1
KM12 = assay: Cytotoxicity against human KM12 cells assessed as growth inhibition after 48 hrs by SRB assay; outline: as §3
HCT-116 = assay: Cytotoxicity against human HCT116 cells assessed as growth inhibition after 48 hrs by SRB assay; outline: as §3
HCC 2998 = assay: Cytotoxicity against human HCC2998 cells assessed as growth inhibition after 48 hrs by SRB assay; outline: as §3
NCI-H226 = assay: Cytotoxicity against human NCI-H226 cells assessed as growth inhibition after 48 hrs by SRB assay; outline: as §4
[3] = (§6) Cytotoxicity against human EKVX cells assessed as growth inhibition after 48 hrs by SRB assay; outline: as §3
EKVX = assay: as §6; outline: as §3
RPMI-8226 = assay: Cytotoxicity against human RPMI8226 cells assessed as growth inhibition after 48 hrs by SRB assay; outline: as §4
MOLT-4 = assay: Cytotoxicity against human MOLT4 cells assessed as growth inhibition after 48 hrs by SRB assay; outline: as §4
K562 = assay: Cytotoxicity against human K562 cells assessed as growth inhibition after 48 hrs by SRB assay; outline: as §3

`O=C1c2ccccc2C(=O)c2c1ccc1[nH]c(=S)[nH]c21` gave a growth at 10 µM (CAKI-1) of 91.2%, a growth at 10 µM (OVCAR-3) of 86.9% and a growth at 10 µM (HT-29) of 104%.

With `O=C1c2ccccc2C(=O)c2c1ccc1nc(SCCN3CCCC3)[nH]c21` the GI50 (T47D) was 17.5 µM, the LC50 (T47D) was 92.8 µM and the TGI (T47D) was 40.3 µM. For the same compound, the “growth inhibition (GI)” value (T47D) was “Dose-dependent effect”, the GI50 [1] was 6.24 µM and the TGI [1] was 25.8 µM. The CC50 ([1]; read-out: LC50 (the source's name)) was 79.9 µM, the “growth inhibition (GI)” value (Hs-578T) was “Dose-dependent effect” and the “growth inhibition (GI)” value (MDA-MB-231) was “Dose-dependent effect”. It also gave a GI50 (MDA-MB-231; MDA-MB-231, 48 h) of 4.46 µM, an LC50 (MDA-MB-231; MDA-MB-231, 48 h) of 43.9 µM and a TGI (MDA-MB-231; MDA-MB-231, 48 h) of 16.2 µM. The “growth inhibition (GI)” value (MCF7) was “Dose-dependent effect”, the GI50 (MCF7; MCF7, 48 h) was 1.74 µM and the LC50 (concentration killing 50% of cells) (MCF7; MCF7, 48 h) was 45.6 µM. For the same compound, the TGI (MCF7; MCF7, 48 h) was 7.52 µM, the “growth inhibition (GI)” value (TK-10) was “Dose-dependent effect” and the GI50 (TK-10; TK-10, 48 h) was 4.22 µM. The LC50 (TK-10; TK-10, 48 h) was 46.8 µM, the TGI (TK-10; TK-10, 48 h) was 19.1 µM and the “growth inhibition (GI)” value (SK-OV-3) was “Dose-dependent effect”. For the same compound, the GI50 (SK-OV-3; SK-OV-3, 48 h) was 10.5 µM, the LC50 (concentration killing 50% of cells present at time zero) (SK-OV-3; SK-OV-3, 48 h) was 54 µM and the TGI (SK-OV-3; SK-OV-3, 48 h) was 23.8 µM. For the same compound, the “growth inhibition (GI)” value (OVCAR-8) was “Dose-dependent effect”, the GI50 (OVCAR-8; OVCAR-8, 48 h) was 6.38 µM and the LC50 (OVCAR-8; OVCAR-8, 48 h) was greater than 100 µM. For the same compound, the TGI (OVCAR-8; OVCAR-8, 48 h) was 30.4 µM, the “growth inhibition (GI)” value (UACC-62) was “Dose-dependent effect” and the GI50 (UACC-62; UACC-62, 48 h) was 15.8 µM. It also gave an LC50 (UACC-62; UACC-62, 48 h) of 57.4 µM, a TGI (UACC-62; UACC-62, 48 h) of 30.1 µM and a GI50 [2] of 18 µM. For the same compound, the LC50 [2] was 56.8 µM, the TGI [2] was 31.9 µM and the “growth inhibition (GI)” value (UACC-257) was “Dose-dependent effect”. The “growth inhibition (GI)” value (SK-MEL-5) was “Dose-dependent effect”, the GI50 (SK-MEL-5; SK-MEL-5, 48 h) was 12.9 µM and the LC50 (concentration killing 50% of cells relative to time zero) (SK-MEL-5; SK-MEL-5, 48 h) was 54.8 µM. The TGI (SK-MEL-5; SK-MEL-5, 48 h) was 26.6 µM, the “growth inhibition (GI)” value (M14) was “Dose-dependent effect” and the GI50 (M14; M14, 48 h) was 8.24 µM. For the same compound, the LC50 (M14; M14, 48 h) was 47.9 µM, the TGI (M14; M14, 48 h) was 21.2 µM and the “growth inhibition (GI)” value (SNB-75) was “Dose-dependent effect”. For the same compound, the GI50 (SNB-75; SNB-75, 48 h) was 12.3 µM, the LC50 (SNB-75; SNB-75, 48 h) was 51.5 µM and the TGI (SNB-75; SNB-75, 48 h) was 25.2 µM. For the same compound, the “growth inhibition (GI)” value (SNB-19) was “Dose-dependent effect”, the GI50 (SNB-19; SNB-19, 48 h) was 17.1 µM and the LC50 (SNB-19; SNB-19, 48 h) was 59.7 µM. The TGI (SNB-19; SNB-19, 48 h) was 31.9 µM, the “growth inhibition (GI)” value (SF-295) was “Dose-dependent effect” and the GI50 (SF-295; SF-295, 48 h) was 14.2 µM. For the same compound, the LC50 (SF-295; SF-295, 48 h) was 60.9 µM, the TGI (SF-295; SF-295, 48 h) was 29.4 µM and the “growth inhibition (GI)” value (SF-268) was “Dose-dependent effect”. It also gave a GI50 (SF-268; SF-268, 48 h) of 9.54 µM, an LC50 (concentration killing 50% of cells relative to time zero) (SF-268; SF-268, 48 h) of 52.9 µM and a TGI (SF-268; SF-268, 48 h) of 22.8 µM. The “growth inhibition (GI)” value (SW-620) was “Dose-dependent effect”, the GI50 (SW-620; SW-620, 48 h) was 1.94 µM and the LC50 (SW-620; SW-620, 48 h) was 19.7 µM. The TGI (SW-620; SW-620, 48 h) was 5.09 µM, the “growth inhibition (GI)” value (KM12) was “Dose-dependent effect” and the GI50 (KM12; KM12, 48 h) was 2.32 µM. For the same compound, the TGI (KM12; KM12, 48 h) was 6.16 µM, the CC50 (KM12; KM12, 48 h, read-out: LC50 (the source's name)) was 24.4 µM and the “growth inhibition (GI)” value (HCT-116) was “Dose-dependent effect”. It also gave a GI50 (HCT-116; HCT-116, 48 h) of 1.64 µM, an LC50 (HCT-116; HCT-116, 48 h) of 8.15 µM and a TGI (HCT-116; HCT-116, 48 h) of 3.66 µM. The “growth inhibition (GI)” value (HCC 2998) was “Dose-dependent effect”, the GI50 (HCC 2998; HCC 2998, 48 h) was 4.91 µM and the TGI (HCC 2998; HCC 2998, 48 h) was 18.5 µM. For the same compound, the CC50 (HCC 2998; HCC 2998, 48 h, read-out: LC50 (the source's name)) was 46 µM, the “growth inhibition (GI)” value (NCI-H226) was “Dose-dependent effect” and the TGI (NCI-H226; NCI-H226, 48 h) was 36.6 µM. The TGI [3] was 26.5 µM, the “growth inhibition (GI)” value (EKVX) was “Dose-dependent effect” and the “growth inhibition (GI)” value (RPMI-8226) was “Dose-dependent effect”. The GI50 (RPMI-8226; RPMI-8226, 48 h) was 1.79 µM, the LC50 (concentration causing 50% net cell kill) (RPMI-8226; RPMI-8226, 48 h) was 15.4 µM and the TGI (RPMI-8226; RPMI-8226, 48 h) was 4.31 µM. The “growth inhibition (GI)” value (MOLT-4) was “Dose-dependent effect”, the GI50 (MOLT-4; MOLT-4, 48 h) was 1.51 µM and the LC50 (50% lethal concentration) (MOLT-4; MOLT-4, 48 h) was 19.1 µM. The TGI (MOLT-4; MOLT-4, 48 h) was 4.29 µM, the “growth inhibition (GI)” value (K562) was “Dose-dependent effect” and the GI50 (K562; K562, 48 h) was 1.7 µM. The TGI (K562; K562, 48 h) was 5.2 µM and the CC50 (K562; K562, 48 h, read-out: LC50 (the source's name)) was 72 µM.
